# In ChEMBL document CHEMBL1129609, “Synthesis and antiviral activity evaluation of some new aminoadamantane derivatives. 2” (1996):
# Assays:
# [1] = system: Human immunodeficiency virus 2; assay: Antiviral activity against HIV-2 virus infected CEM cell lines.; format: functional, CCRF-CEM
# [2] = system: CCRF-CEM; assay: Cytotoxicity against CEM cell lines.; format: functional; conditions: Homo sapiens
# [3] = system: Human immunodeficiency virus 1; assay: Antiviral activity against HIV-1 virus infected CEM cell lines.; format: functional, CCRF-CEM
# [4] = system: Human alphaherpesvirus 1; assay: Antiviral activity against HSV-1 virus infected HEF cell lines.; format: functional
# How it was run: (§1)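 Human embryonic fibroblasts, from embryonic lung or embryonic skin-muscle, infected with the virus. Endpoint is the minimum inhibitory concentration that reduces virus-induced cytopathicity by 50%. Values are averages of at least two separate experiments.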
# [5] = system: Human alphaherpesvirus 2; assay: Antiviral activity against HSV-2 virus infected HEF cell lines.; format: functional; how it was run: as §1
# [6] = system: Human alphaherpesvirus 1; assay: Antiviral activity against TK-HSV-1 virus infected HEF cell lines.; format: functional; how it was run: as §1
# [7] = system: HEF; assay: Effects on cell morphology of HEF cell lines.; format: functional; conditions: Homo sapiens
# How it was run: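 Human embryonic skin-muscle fibroblasts were examined under the microscope for changes in normal cell morphology. The value is the minimum concentration causing a microscopically detectable alteration, averaged from at least two separate experiments.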
# [8] = system: Vaccinia virus; assay: Antiviral activity against vaccinia virus infected HEF cell lines.; format: functional; conditions: Orthopoxvirus vaccinia; how it was run: as §1
# [9] = system: Enterovirus C; assay: Antiviral activity against polio 1 virus infected HeLa cell lines.; format: functional
# How it was run: (§2)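 Vero (African green monkey kidney), HeLa (human epithelial) or HEL (human embryonic lung) cell monolayers infected with the virus. Readout is the minimum inhibitory concentration that reduces virus-induced cytopathicity by 50%. Values are averages of at least two separate experiments.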
# [10] = system: Vesicular stomatitis virus; assay: Antiviral activity against vesicular stomatitis virus infected HeLa cell lines.; format: functional; how it was run: as §2
# [11] = system: Coxsackievirus B4; assay: Antiviral activity against Coxsackie B4 virus infected HeLa cell lines.; format: functional; conditions: Enterovirus B; how it was run: as §2
# [12] = system: Human betaherpesvirus 5; assay: Antiviral activity against HCMV virus infected HEL cell lines.; format: functional; how it was run: as §2
# [13] = system: Human alphaherpesvirus 3; assay: Antiviral activity against TK+VZV virus infected HEL cell lines.; format: functional; how it was run: as §2
# [14] = system: Human alphaherpesvirus 3; assay: Antiviral activity against TK-VZV virus infected HEL cell lines.; format: functional; how it was run: as §2
# [15] = system: HEL; assay: Inhibition of HEL cell proliferation.; format: functional; conditions: Homo sapiens
# How it was run: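 Human embryonic lung fibroblasts were used for the proliferation assay. The value is the concentration that reduces cell proliferation by 50%, averaged from at least two separate experiments.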
# [16] = system: MDCK; assay: Antiviral activity tested against influenza A,H1N1 virus infected MDCK cell lines.; format: functional; conditions: Canis lupus familiaris
# [17] = Antiviral activity against influenza A,H3N2 virus infected MDCK cell lines.; format: functional
# [18] = system: Influenza B virus; assay: Antiviral activity against influenza B virus infected MDCK cell lines.; format: functional
# [19] = system: MDCK; assay: Antiviral activity of compound was tested against morphology virus infec+ted MDCK cell lines.; format: functional; conditions: Canis lupus familiaris
# [20] = system: Semliki Forest virus; assay: Antiviral activity against Semliki forest virus infected Vero cell lines.; format: functional; how it was run: as §2
# [21] = system: Coxsackievirus B4; assay: Antiviral activity against Coxsackie B4 virus infected vero cell lines.; format: functional; conditions: Enterovirus B; how it was run: as §2
# [22] = system: Vero; assay: Effects on cell morphology of Vero cell lines.; format: functional; conditions: Chlorocebus sabaeus
# How it was run: (§3)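 HeLa (human epithelial) or Vero (African green monkey kidney) cells were examined under the microscope for changes in normal morphology. The value is the minimum concentration causing a detectable alteration, averaged from at least two separate experiments.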
# [23] = system: Human respirovirus 3; assay: Antiviral activity against parainfluenza 3 virus infected Vero cell lines.; format: functional; how it was run: as §2
# [24] = system: Mammalian orthoreovirus 1; assay: Antiviral activity against Reo 1 virus infected vero cell lines.; format: functional; how it was run: as §2
# [25] = system: Sindbis virus; assay: Antiviral activity against sindbis virus infected Vero cell lines.; format: functional; how it was run: as §2
# [26] = Antiviral activity against influenza A,H2N2 virus infected MDCK cell lines.; format: functional
# [27] = system: HeLa; assay: Effects on cell morphology of HeLa cell lines.; format: functional; conditions: Homo sapiens; how it was run: as §3
# [28] = system: Vesicular stomatitis virus; assay: Antiviral activity against vesicular stomatitis virus infected HEF cell lines.; format: functional; how it was run: as §1
SMILES,MIC50 [1] [µg/mL],MIC50 [2] [µg/mL],MIC50 [3] [µg/mL],MIC50 [4] [µg/mL],MIC50 [5] [µg/mL],MIC50 [6] [µg/mL],MIC50 [7] [µg/mL],MIC50 [8] [µg/mL],MIC50 [9] [µg/mL],MIC50 [10] [µg/mL],MIC50 [11] [µg/mL],MIC50 [12] [µg/mL],MIC50 [13] [µg/mL],MIC50 [14] [µg/mL],MIC50 [15] [µg/mL],MIC50 [16] [µg/mL],MIC50 [17] [µg/mL],MIC50 [18] [µg/mL],MIC50 [19] [µg/mL],MIC50 [26] [µg/mL],further results
CCN1CCCC1C12CC3CC(CC(C3)C1)C2 (stereo not given),> 40,115,> 40,> 100,> 100,> 100,200,> 100,> 400,> 400,> 400,> 50,> 50,> 50,> 50,> 34,58,60,250,> 14,MIC50 [20]: > 400 µg/mL; MIC50 [21]: > 400 µg/mL; MIC50 [22]: > 400 µg/mL; MIC50 [23]: > 400 µg/mL; MIC50 [24]: > 400 µg/mL; MIC50 [25]: > 400 µg/mL; MIC50 [27]: > 400 µg/mL; MIC50 [28]: > 100 µg/mL
CNC1(C23CC4CC(CC(C4)C2)C3)CCCC1,> 8,49,> 8,> 10,> 10,> 10,40,> 10,> 40,> 40,> 40,> 20,> 20,> 20,> 50,59,> 60,> 80,> 250,9,MIC50 [20]: > 100 µg/mL; MIC50 [21]: > 100 µg/mL; MIC50 [22]: > 400 µg/mL; MIC50 [23]: > 100 µg/mL; MIC50 [24]: > 100 µg/mL; MIC50 [25]: > 100 µg/mL; MIC50 [27]: > 100 µg/mL; MIC50 [28]: > 10 µg/mL
C1COCC2(N1)C1CC3CC(C1)CC2C3 (stereo not given),> 200,> 200,158,> 200,> 200,> 200,> 200,> 200,> 400,> 400,> 400,> 50,> 50,> 50,> 50,29,13,20,> 250,1.7,MIC50 [20]: > 400 µg/mL; MIC50 [21]: > 400 µg/mL; MIC50 [22]: > 400 µg/mL; MIC50 [23]: > 400 µg/mL; MIC50 [24]: > 400 µg/mL; MIC50 [25]: > 400 µg/mL; MIC50 [27]: > 400 µg/mL; MIC50 [28]: > 200 µg/mL
CC(N)C12CC3CC(CC(C3)C1)C2 (stereo not given) [RIMANTADINE],,,,,,,,,,,,,,,,28,> 12,> 20,250,< 0.14,
CN1CCCCC12C1CC3CC(C1)CC2C3 (stereo not given),> 200,> 200,115,> 200,> 200,> 200,100,> 200,> 400,> 400,> 400,> 50,> 50,> 50,> 50,6.2,45,60,> 250,0.58,MIC50 [20]: > 400 µg/mL; MIC50 [21]: > 400 µg/mL; MIC50 [22]: > 400 µg/mL; MIC50 [23]: > 400 µg/mL; MIC50 [24]: > 400 µg/mL; MIC50 [25]: > 400 µg/mL; MIC50 [27]: > 400 µg/mL; MIC50 [28]: > 200 µg/mL
CC(C)(C)C1CCCN1CC12CC3CC(CC(C3)C1)C2 (stereo not given),> 40,72,> 40,> 100,> 100,> 100,200,> 100,> 100,> 100,> 100,> 50,35,20,> 50,> 104,> 100,> 100,> 250,> 100,MIC50 [20]: > 200 µg/mL; MIC50 [21]: > 200 µg/mL; MIC50 [22]: 400 µg/mL; MIC50 [23]: > 200 µg/mL; MIC50 [24]: > 200 µg/mL; MIC50 [25]: > 200 µg/mL; MIC50 [27]: 200 µg/mL; MIC50 [28]: > 100 µg/mL
